Experimental findings from ChEMBL document CHEMBL3244358, “Conformational analogues of antihypertensive agents related to guanethidine” (J Med Chem, 1977) are described below.

The source made the active and inactive calls. No cut-off for these calls is given here.

For experiment [1], the species on record is Cavia porcellus. Description: Antagonist activity at adrenergic receptor in guinea pig vas deferens assessed as inhibition of electrically-induced release of norepinephrine measured every 10 mins. It is filed as tissue-based. The gist of the method: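 Isolated guinea pig vas deferens in Krebs solution, stimulated transmurally for 15 s every 4 min at 25-35 shocks/s, 0.1 ms pulses, supramaximal 110-120 V. Salts were dissolved in distilled water, with a fresh preparation for each drug. Responses were read at 10-min intervals. ID50, the bath concentration giving 50% inhibition, came from dose-response curves of at least three concentrations, as free base.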

The species entered for experiment [2] is Cavia porcellus. Description: Equipotent molar ratio, ratio of compound ID50 to guanethidine ID50 for adrenergic receptor in guinea pig vas deferens assessed as inhibition of electrically-induced release of norepinephrine.
For experiment [3], the species on record is Cavia porcellus. Briefly: Antagonist activity at adrenergic receptor in guinea pig vas deferens assessed as inhibition of electrically-induced release of norepinephrine at 1 x 10^-4 M measured every 10 mins. It is filed as tissue-based.

As for `N=C(N)NC1CCc2ccccc21` (stereo unspecified), the ID50 in the experiment listed under Cavia porcellus [1] worked out at 5.8 µM. Further, the EPMR in the experiment listed under Cavia porcellus [2] is 2.9. As for `COc1ccc2c(c1)CCC2NC(=N)N` (stereo unspecified), in the experiment filed under Cavia porcellus [3], the inhibition result was “inactive”. On to `N=C(N)NCCc1ccc2ccccc2c1`, for which the ID50 in the experiment listed under Cavia porcellus [1] was determined as 5 µM. Further, in the experiment filed under Cavia porcellus [2], the EPMR was found to be 2.5. The like results for `N=C(N)NCC1Cc2ccccc21` (stereo unspecified) were, in that order, 2.5 µM and 1.25. The like results for `N=C(N)NC1CCc2ccc([N+](=O)[O-])cc21` (stereo unspecified) were, in that order, 2 ×10⁻⁵ M and 10. The like results for `N=C(N)NC[C@@H]1C[C@H]1c1ccccc1` were, in that order, 7.3 µM and 3.65. Consider `N=C(N)N[C@@H]1C[C@H]1c1ccccc1`, for which the ID50 in the experiment listed under Cavia porcellus [1] came out at 5.05 µM. Also, in the experiment listed under Cavia porcellus [2], the EPMR stood at 2.52.

As to `N=C(N)N[C@H]1C[C@H]1c1ccccc1` (relative stereo), the inhibition result in the experiment listed under Cavia porcellus [3] is “inactive”. As to `N=C(N)NCCc1cccc2ccccc12`, the ID50 in the experiment filed under Cavia porcellus [1] came out at 1.2 ×10⁻⁵ M. In the experiment filed under Cavia porcellus [2], the EPMR came out at 6. The like results for `N=C(N)NC[C@H]1C[C@H]1c1ccccc1` (relative stereo) were, in that order, 9.1 µM and 4.55.

Take `N=C(N)NC/C=C/C1CCCCC1`: in the experiment listed under Cavia porcellus [1], the ID50 was determined as 7.7 ×10⁻⁷ M. Moreover, in the experiment listed under Cavia porcellus [2], the EPMR amounted to 0.39.

Turning to `N=C(N)NC1Cc2ccccc2C1`, the inhibition entry in the experiment listed under Cavia porcellus [3] is “inactive”. In the case of `N=C(N)NC/C=C\C1CCCCC1`, in the experiment filed under Cavia porcellus [1], the ID50 is 9.8 ×10⁻⁸ M. Moreover, the EPMR in the experiment listed under Cavia porcellus [2] was determined as 0.049. As for `N=C(N)NCCN1CCCCCCC1`, in the experiment listed under Cavia porcellus [1], the ID50 came out at 2 µM. In the case of `N=C(N)NCc1cccc2ccccc12`, the ID50 in the experiment filed under Cavia porcellus [1] was determined as 1.9 ×10⁻⁷ M. The EPMR in the experiment filed under Cavia porcellus [2] amounted to 0.095.
